Test results published in ChEMBL document CHEMBL5058577, “EUbOPEN Chemogenomics Library 2 (Multiplex)” (2022).

Test system: U2OS
Test: Multiplex assay against U2OS
Assay type: toxicity, cell-based
Conditions: human
How it was run: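 Values for tubulin, mitochondrial-mass and membrane-permeability phenotypes are per cents of cells with healthy nuclei. These cells were identified by CellPathfinder machine-learning gating of live cells that had been stained at seeding with Hoechst33342, BioTracker Green Microtubule Cytoskeleton Dye, MitoTracker Red and Annexin V Alexa Fluor 680 and imaged on a CQ1 microscope at 37°C and 5% CO2 after compound addition. The gating first set Hoechst high-intensity objects apart from normal cells, then split normal cells into healthy, pyknosed or fragmented nuclei, and pyknosed cells into mitotic or apoptotic.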

[1] = 12 h, 1 µM, compound concentration 1 uM, replicate 1
[2] = 12 h, 1 µM, compound concentration 1 uM, replicate 2
[3] = 12 h, 10 µM, compound concentration 10 uM, replicate 1
[4] = 12 h, 10 µM, compound concentration 10 uM, replicate 2
[5] = 24 h, 1 µM, compound concentration 1 uM, replicate 1
[6] = 24 h, 1 µM, compound concentration 1 uM, replicate 2
[7] = 24 h, 10 µM, compound concentration 10 uM, replicate 1
[8] = 24 h, 10 µM, compound concentration 10 uM, replicate 2
[9] = 48 h, 1 µM, compound concentration 1 uM, replicate 1
[10] = 48 h, 1 µM, compound concentration 1 uM, replicate 2
[11] = 48 h, 10 µM, compound concentration 10 uM, replicate 1
[12] = 48 h, 10 µM, compound concentration 10 uM, replicate 2

C[C@H](N)COC(=O)[C@@H](CCCCN)NC(=O)Cc1c(-c2ccc3ccccc3c2)[nH]c2c1ccc1ccccc12
Population Apoptotic (%) [1]: 73%
Population Fragmented Nuclei (%) [1]: 26%
Population Healthy Nuclei (%) [1]: 66%
Population Hoechst High Intensity Objects (%) [1]: 3%
Population Membrane Permeable-Phenotype (%) [1]: 6%
Population Mitochondria Different-Phenotype (%) [1]: 3%
Population Mitotic Cells (%) [1]: 26%
Population Normal (%) [1]: 96%
Population Pyknosed Nuclei (%) [1]: 6%
Population Tubulin-Different-Phenotype (%) [1]: 3%
Total Cell Count [1]: 244
Population Apoptotic (%) [2]: 75%
Population Fragmented Nuclei (%) [2]: 14%
Population Healthy Nuclei (%) [2]: 78%
Population Hoechst High Intensity Objects (%) [2]: 0%
Population Membrane Permeable-Phenotype (%) [2]: 4%
Population Mitochondria Different-Phenotype (%) [2]: 2%
Population Mitotic Cells (%) [2]: 25%
Population Normal (%) [2]: 99%
Population Tubulin-Different-Phenotype (%) [2]: 4%
Total Cell Count [2]: 128
Population Apoptotic (%) [3]: 78%
Population Fragmented Nuclei (%) [3]: 23%
Population Healthy Nuclei (%) [3]: 69%
Population Hoechst High Intensity Objects (%) [3]: 2%
Population Membrane Permeable-Phenotype (%) [3]: 5%
Population Mitochondria Different-Phenotype (%) [3]: 1%
Population Mitotic Cells (%) [3]: 21%
Population Normal (%) [3]: 97%
Population Pyknosed Nuclei (%) [3]: 7%
Population Tubulin-Different-Phenotype (%) [3]: 3%
Total Cell Count [3]: 279
Population Apoptotic (%) [4]: 50%
Population Fragmented Nuclei (%) [4]: 24%
Population Healthy Nuclei (%) [4]: 73%
Population Hoechst High Intensity Objects (%) [4]: 0%
Population Membrane Permeable-Phenotype (%) [4]: 17%
Population Mitochondria Different-Phenotype (%) [4]: 3%
Population Mitotic Cells (%) [4]: 50%
Population Normal (%) [4]: 100%
Population Pyknosed Nuclei (%) [4]: 1%
Population Tubulin-Different-Phenotype (%) [4]: 5%
Total Cell Count [4]: 106
Population Apoptotic (%) [5]: 83%
Population Fragmented Nuclei (%) [5]: 22%
Population Healthy Nuclei (%) [5]: 68%
Population Hoechst High Intensity Objects (%) [5]: 2%
Population Membrane Permeable-Phenotype (%) [5]: 3%
Population Mitochondria Different-Phenotype (%) [5]: 1%
Population Mitotic Cells (%) [5]: 16%
Population Normal (%) [5]: 97%
Population Pyknosed Nuclei (%) [5]: 8%
Population Tubulin-Different-Phenotype (%) [5]: 2%
Total Cell Count [5]: 292
Population Apoptotic (%) [6]: 90%
Population Fragmented Nuclei (%) [6]: 16%
Population Healthy Nuclei (%) [6]: 77%
Population Hoechst High Intensity Objects (%) [6]: 1%
Population Membrane Permeable-Phenotype (%) [6]: 6%
Population Mitotic Cells (%) [6]: 10%
Population Normal (%) [6]: 98%
Population Pyknosed Nuclei (%) [6]: 5%
Population Tubulin-Different-Phenotype (%) [6]: 3%
Total Cell Count [6]: 170
Population Apoptotic (%) [7]: 81%
Population Fragmented Nuclei (%) [7]: 19%
Population Healthy Nuclei (%) [7]: 73%
Population Hoechst High Intensity Objects (%) [7]: 2%
Population Membrane Permeable-Phenotype (%) [7]: 5%
Population Mitochondria Different-Phenotype (%) [7]: 1%
Population Mitotic Cells (%) [7]: 18%
Population Normal (%) [7]: 97%
Population Pyknosed Nuclei (%) [7]: 6%
Population Tubulin-Different-Phenotype (%) [7]: 2%
Total Cell Count [7]: 337
Population Apoptotic (%) [8]: 100%
Population Fragmented Nuclei (%) [8]: 17%
Population Healthy Nuclei (%) [8]: 79%
Population Membrane Permeable-Phenotype (%) [8]: 11%
Population Mitochondria Different-Phenotype (%) [8]: 3%
Population Mitotic Cells (%) [8]: 0%
Population Pyknosed Nuclei (%) [8]: 2%
Population Tubulin-Different-Phenotype (%) [8]: 6%
Total Cell Count [8]: 142
Population Apoptotic (%) [9]: 79%
Population Fragmented Nuclei (%) [9]: 16%
Population Healthy Nuclei (%) [9]: 78%
Population Hoechst High Intensity Objects (%) [9]: 1%
Population Membrane Permeable-Phenotype (%) [9]: 2%
Population Mitochondria Different-Phenotype (%) [9]: 2%
Population Mitotic Cells (%) [9]: 20%
Population Normal (%) [9]: 98%
Population Pyknosed Nuclei (%) [9]: 5%
Population Tubulin-Different-Phenotype (%) [9]: 2%
Total Cell Count [9]: 440
Population Apoptotic (%) [10]: 73%
Population Fragmented Nuclei (%) [10]: 17%
Population Healthy Nuclei (%) [10]: 73%
Population Hoechst High Intensity Objects (%) [10]: 2%
Population Membrane Permeable-Phenotype (%) [10]: 3%
Population Mitochondria Different-Phenotype (%) [10]: 4%
Population Mitotic Cells (%) [10]: 26%
Population Normal (%) [10]: 97%
Population Pyknosed Nuclei (%) [10]: 8%
Population Tubulin-Different-Phenotype (%) [10]: 1%
Total Cell Count [10]: 231
Population Apoptotic (%) [11]: 90%
Population Fragmented Nuclei (%) [11]: 14%
Population Healthy Nuclei (%) [11]: 74%
Population Hoechst High Intensity Objects (%) [11]: 4%
Population Membrane Permeable-Phenotype (%) [11]: 6%
Population Mitochondria Different-Phenotype (%) [11]: 1%
Population Mitotic Cells (%) [11]: 9%
Population Normal (%) [11]: 95%
Population Pyknosed Nuclei (%) [11]: 10%
Population Tubulin-Different-Phenotype (%) [11]: 2%
Total Cell Count [11]: 505
Population Fragmented Nuclei (%) [12]: 16%
Population Healthy Nuclei (%) [12]: 77%
Population Membrane Permeable-Phenotype (%) [12]: 16%
Population Mitochondria Different-Phenotype (%) [12]: 2%
Population Mitotic Cells (%) [12]: 10%
Population Pyknosed Nuclei (%) [12]: 5%
Population Tubulin-Different-Phenotype (%) [12]: 6%
Total Cell Count [12]: 184
